Experimental data reported in ChEMBL document CHEMBL4400546, “A Cinchona Alkaloid Antibiotic That Appears To Target ATP Synthase in Streptococcus pneumoniae” (J Med Chem, 2019).
In brackets after ≈: the same amount, converted by molar mass. Activity calls are given as the source filed them. No cut-off for these calls is given here.

Columns and labels:
[1] = Cytotoxicity against human HepG2 cells assessed as reduction in cell viability after 48 hrs by Alamar Blue assay; type: cell-based
[2] = system: Streptococcus pneumoniae; test: Bacteriostatic activity against Streptococcus pneumoniae D39 at 1 to 5 times MIC after 18 hrs by time-kill assay; type: functional, organism-based
Method in brief: (§1)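 Time-kill in S. pneumoniae D39 at multiples of MIC. Killing is followed by OD620 up to 18 h, with CFU determined at each time point by plating. Vancomycin is the positive control. Four independent experiments.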

[3] = system: Streptococcus pneumoniae; test: Bactericidal activity against Streptococcus pneumoniae D39 after 24 hrs; type: functional; details: D39, 24 h
[4] = system: Streptococcus pneumoniae; test: Potentiation of penicillin-induced antibacterial activity against Streptococcus pneumoniae D39 at 2 times MIC after 20 hrs by checkerboard assay; type: functional
Method in brief: (§2)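 Checkerboard combination assay in S. pneumoniae D39 with the partner antibiotic. Fractional inhibitory concentration indices were calculated, and the minimum FICI was taken per combination. Three to four independent checkerboards were run.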

[5] = system: Streptococcus pyogenes; test: Antibacterial activity against Streptococcus pyogenes ST157 after 20 hrs by CLSI-based microdilution method; type: functional; details: ST157, 20 h
[6] = system: Streptococcus pneumoniae D39; test: Inhibition of wild-type Streptococcus pneumoniae D39 ATP synthase atpE assessed as intracellular pH at 8 ug/ml measured at 5 mins by pH-sensitive GFP-based fluorescence assay (reference value: 7.34 +/- 0.04); type: cell-based
Method in brief: (§3)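 S. pneumoniae D39 WT and isogenic atpE G142C or G145A mutants carry a plasmid-borne ratiometric pH-sensitive GFP biosensor. Cells are in PBS pH 7.2 with 10 mM glucose and are treated with compound, DMSO (0.5% v/v) or CCCP (10 µM). Intracellular pH is read immediately and at 5-min intervals. Two independent experiments, each in triplicate.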

[7] = system: Enterobacter cloacae; test: Antibacterial activity against Enterobacter cloacae TH11715 after 20 hrs by CLSI-based microdilution method; type: functional; details: TH11715, 20 h
[8] = system: Enterococcus faecium; test: Antibacterial activity against Enterococcus faecium TH6064 after 20 hrs by CLSI-based microdilution method; type: functional; details: TH6064, 20 h
[9] = system: Streptococcus pneumoniae; test: Bacteriostatic activity against Streptococcus pneumoniae D39 up 100 times MIC after 18 hrs by time-kill assay; type: functional, organism-based; method in brief: as §1
[10] = system: Streptococcus pneumoniae; test: Antibacterial activity against penicillin/erythromycin/meropenem/tetracycline-resistant Streptococcus pneumoniae TH2863 (19F) after 20 hrs by CLSI-based microdilution method; type: functional
[11] = system: Pseudomonas aeruginosa; test: Antibacterial activity against Pseudomonas aeruginosa TH4090 after 20 hrs by CLSI-based microdilution method; type: functional; details: TH4090, 20 h
[12] = system: Streptococcus pneumoniae; test: Antibacterial activity against optochin-resistant Streptococcus pneumoniae R6 expressing atpE G145A mutant after 20 hrs by CLSI-based microdilution method; type: functional; details: R6, 20 h
[13] = system: Streptococcus pneumoniae D39; test: Inhibition of wild-type Streptococcus pneumoniae D39 ATP synthase atpE G145 mutant assessed as reduction in intracellular pH at >2 ug/ml measured at 5 mins by pH-sensitive GFP-based fluorescence assay; type: cell-based; method in brief: as §3
[14] = system: Streptococcus mitis; test: Antibacterial activity against Streptococcus mitis ST138 after 20 hrs by CLSI-based microdilution method; type: functional; details: ST138, 20 h
[15] = system: Streptococcus pneumoniae; test: Potentiation of levofloxacin-induced antibacterial activity against Streptococcus pneumoniae D39 at 2 times MIC after 20 hrs by checkerboard assay; type: functional; method in brief: as §2
[16] = system: Streptococcus pneumoniae; test: Potentiation of rifampicin-induced antibacterial activity against Streptococcus pneumoniae D39 at 2 times MIC after 20 hrs by checkerboard assay; type: functional; method in brief: as §2
[17] = system: Streptococcus pneumoniae; test: Antibacterial activity against Streptococcus pneumoniae R6 after 20 hrs by CLSI-based microdilution method; type: functional; details: R6, 20 h
[18] = system: Streptococcus pneumoniae; test: Antibacterial activity against amoxicillin/penicillin/chloramphenicol/erythromycin/meropenem/cefotaxime-resistant Streptococcus pneumoniae TH2582 (19A) after 20 hrs by CLSI-based microdilution method; type: functional
[19] = system: Klebsiella pneumoniae; test: Antibacterial activity against Klebsiella pneumoniae ATCC 13883 after 20 hrs by CLSI-based microdilution method; type: functional; details: ATCC 13883, 20 h
[20] = system: Streptococcus pneumoniae; test: Potentiation of vancomycin-induced antibacterial activity against Streptococcus pneumoniae D39 at 2 times MIC after 20 hrs by checkerboard assay; type: functional; method in brief: as §2
[21] = system: Streptococcus pneumoniae; test: Bacteriostatic activity against Streptococcus pneumoniae D39 at 1 to 5 times MIC using 10^7CFU inoculum after 18 hrs by time-kill assay; type: functional, organism-based; method in brief: as §1
[22] = system: Streptococcus pneumoniae D39; test: Inhibition of wild-type Streptococcus pneumoniae D39 ATP synthase atpE G142C mutant assessed as reduction in intracellular pH at >0.25 to 8 ug/ml measured at 5 mins by pH-sensitive GFP-based fluorescence assay; type: cell-based; method in brief: as §3
[23] = system: Staphylococcus aureus; test: Antibacterial activity against Staphylococcus aureus TH4114 after 20 hrs by CLSI-based microdilution method; type: functional; details: TH4114, 20 h
[24] = system: Streptococcus pneumoniae D39; test: Inhibition of wild-type Streptococcus pneumoniae D39 ATP synthase atpE G142C mutant assessed as change in intracellular pH at 0.25 ug/ml measured at 5 mins by pH-sensitive GFP-based fluorescence assay (reference value: 7.34 +/- 0.04); type: cell-based; method in brief: as §3
[25] = system: Mycobacterium tuberculosis; test: Antibacterial activity against Mycobacterium tuberculosis H37Rv after […] by CLSI-based microdilution method; type: functional
[26] = system: Streptococcus pneumoniae; test: Antibacterial activity against amoxicillin/penicillin/cefotaxime/erythromycin/tetracycline-resistant Streptococcus pneumoniae TH2784 (19F) after 20 hrs by CLSI-based microdilution method; type: functional
[27] = system: Streptococcus pneumoniae D39; test: Inhibition of wild-type Streptococcus pneumoniae D39 ATP synthase atpE assessed as intracellular pH at 0.25 ug/ml measured at 10 mins by pH-sensitive GFP-based fluorescence assay (reference value: 7.34 +/- 0.04); type: cell-based; method in brief: as §3
[28] = system: Streptococcus pneumoniae D39; test: Inhibition of wild-type Streptococcus pneumoniae D39 ATP synthase atpE assessed as intracellular pH at 0.25 ug/ml measured at 5 mins by pH-sensitive GFP-based fluorescence assay (reference value: 7.34 +/- 0.04); type: cell-based; method in brief: as §3
[29] = system: Streptococcus pneumoniae; test: Bacteriostatic activity against Streptococcus pneumoniae D39 assessed as resistant frequency at 4 to 16 times MIC after 24 hrs by time-kill assay; type: functional, organism-based
[30] = system: Streptococcus pneumoniae; test: Antibacterial activity against amoxicillin/penicillin/erythromycin/ertapenem/moxifloxacin/cefotaxime-resistant Streptococcus pneumoniae TH2889 (6B) after 20 hrs by CLSI-based microdilution method; type: functional
[31] = system: Streptococcus pneumoniae; test: Antibacterial activity against optochin-resistant Streptococcus pneumoniae R6 expressing atpE G142C mutant after 20 hrs by CLSI-based microdilution method; type: functional; details: R6, 20 h
[32] = system: Acinetobacter baumannii; test: Antibacterial activity against Acinetobacter baumannii TH9781 after 20 hrs by CLSI-based microdilution method; type: functional; details: TH9781, 20 h
[33] = Mitochondrial toxicity in human HepG2 cells assessed as reduction in cell viability after 24 hrs in presence of galactose by CellTiter-Glo assay; type: cell-based
Method in brief: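 HepG2 cells are grown in DMEM supplemented with 10 mM galactose or 10 mM glucose and treated for 24 h. Viability is read by CellTiter-Glo luminescence. The CC90 is the concentration inhibiting 90% of cell viability, taken from dose–response curves. Oligomycin and tamoxifen serve as controls.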

[34] = system: Streptococcus pneumoniae D39; test: Inhibition of wild-type Streptococcus pneumoniae D39 ATP synthase atpE assessed as intracellular pH at 0.0625 ug/ml measured immediately post treatment by pH-sensitive GFP-based fluorescence assay (reference value: 7.34 +/- 0.04); type: cell-based; method in brief: as §3
[35] = system: Streptococcus pneumoniae D39; test: Inhibition of wild-type Streptococcus pneumoniae D39 ATP synthase atpE assessed as intracellular pH at 0.0625 ug/ml measured at 5 mins by pH-sensitive GFP-based fluorescence assay (reference value: 7.34 +/- 0.04); type: cell-based; method in brief: as §3
[36] = Mitochondrial toxicity in human HepG2 cells assessed as reduction in cell viability after 24 hrs in presence of glucose by CellTiter-Glo assay; type: cell-based
Method in brief: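 HepG2 cells grown in DMEM with 10 mM glucose, treated 24 h; viability read by CellTiter-Glo luminescence. Value is the concentration giving 90% loss of viability (CC90) from dose-response curves, top concentration 300 µM.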

[37] = system: Streptococcus pneumoniae D39; test: Inhibition of wild-type Streptococcus pneumoniae D39 ATP synthase atpE assessed as intracellular pH at 0.25 ug/ml measured at 15 mins by pH-sensitive GFP-based fluorescence assay (reference value: 7.34 +/- 0.04); type: cell-based; method in brief: as §3
[38] = system: Streptococcus pneumoniae; test: Antibacterial activity against Streptococcus pneumoniae D39 after 20 hrs by CLSI-based microdilution method; type: functional; details: D39, 20 h
[39] = system: Escherichia coli; test: Antibacterial activity against Escherichia coli TH4746 after 20 hrs by CLSI-based microdilution method; type: functional; details: TH4746, 20 h
[40] = system: Streptococcus pneumoniae; test: Bactericidal activity against Streptococcus pneumoniae D39 assessed as fold reduction in CFU at 5 times MIC after 3 hrs by time-kill assay relative to control; type: functional; method in brief: as §1

## CC=C1C[N@]2CC[C@H]1C[C@H]2[C@H](O)c1ccnc2ccc(OC3CCC3)cc12
[1]
  CC50 at 48 h: 56 µM
[2]
  Activity: Active
[3]
  MBC: 1 to 2 µg/mL (≈ 2.74 to 5.49 µM)
[4]
  FIC: 0.63 - 1
[5]
  MIC: 32 µg/mL (≈ 87.8 µM)
[6]
  pH: 6.66
[7]
  MIC: > 128 µg/mL
[8]
  MIC: 64 to 128 µg/mL (≈ 176 to 351 µM)
[9]
  Activity: Active
[10]
  MIC: 0.5 to 1 µg/mL (≈ 1.37 to 2.74 µM)
[11]
  MIC: > 128 µg/mL
[12]
  MIC: 4 µg/mL (≈ 11 µM)
[13]
  inhibition: Active
[14]
  MIC: 16 µg/mL (≈ 43.9 µM)
[15]
  FIC: 0.63 - 1
[16]
  FIC: 0.63 - 1
[17]
  MIC: 0.5 µg/mL (≈ 1.37 µM)
[18]
  MIC: 0.25 to 0.5 µg/mL (≈ 0.686 to 1.37 µM)
[19]
  MIC: 128 µg/mL (≈ 351 µM)
[20]
  FIC: 0.63 - 1
[21]
  Activity: Active
[22]
  inhibition: Active
[23]
  MIC: 128 µg/mL (≈ 351 µM)
[24]
  deltapH: < 0.03
[25]
  MIC: > 256 µg/mL
[26]
  MIC: 0.5 µg/mL (≈ 1.37 µM)
[27]
  pH: 6.68
[28]
  pH: 6.82
[29]
  Activity: Active
[30]
  MIC: 0.5 µg/mL (≈ 1.37 µM)
[31]
  MIC: 8 to 16 µg/mL (≈ 21.9 to 43.9 µM)
[32]
  MIC: 128 µg/mL (≈ 351 µM)
[33]
  CC90 at 24 h: 150 µM
[34]
  pH: 7.11
[35]
  pH: 7.02
[36]
  CC90 at 24 h: 150 µM
[37]
  deltapH: -0.52
[38]
  MIC: 0.7 µM (≈ 0.255 µg/mL)
[39]
  MIC: > 128 µg/mL

## CN[C@H](CC(C)C)C(=O)N[C@H]1C(=O)N[C@@H](CC(N)=O)C(=O)N[C@H]2C(=O)N[C@H]3C(=O)N[C@H](C(=O)N[C@H](C(=O)O)c4cc(O)cc(O)c4-c4cc3ccc4O)[C@H](O)c3ccc(c(Cl)c3)Oc3cc2cc(c3O[C@@H]2O[C@H](CO)[C@@H](O)[C@H](O)[C@H]2O[C@H]2C[C@](C)(N)[C@H](O)[C@H](C)O2)Oc2ccc(cc2Cl)[C@H]1O [VANCOMYCIN]
[40]
  fold change (FC): 1000
